Calls of active or inactive are those of the source.
Assays:
Mus musculus [1] = organism: Mus musculus; test: Stimulation of mouse CD1d-mediated IL-4 production in mouse splenocytes measured at 32 ng/ml after 72 hrs by ELISA; format: cell-based
In short: (§1)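 Mouse splenocytes were treated individually with glycolipid and cultured for 72 h. IFN-γ and IL-4 in the culture were then measured. Results are expressed as relative activity, as means ±SD of triplicates, from one representative of two independent experiments.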

Mus musculus [2] = organism: Mus musculus; test: Stimulation of mouse CD1d-mediated IFN-gamma production in C57BL/6 mouse splenocytes measured at 32 ng/ml after 72 hrs by ELISA; format: cell-based; in short: as §1
RBL = test: Stimulation of mouse CD1d-mediated IL-2 production in DN32.D3 hybridoma cells co-cultured with mouse CD1d transfected RBL cells measured at 32 to 500 ng/ml after 16 hrs by ELISA
Mus musculus [3] = test: In vivo stimulation of mouse CD1d-mediated peak IL4 production in C57BL/6 mouse serum measured at 0.5 ug, iv after 2 hrs by ELISA; format: functional, organism-based
Mus musculus [4] = test: In vivo stimulation of mouse CD1d-mediated peak IFN-gamma production in C57BL/6 mouse serum measured at 0.5 ug, iv after 12 hrs by ELISA; format: functional, organism-based

Measured: Activity

CCCCCCCCCCCCCC[C@@H](O)[C@@H](O)[C@H](CO[C@H]1O[C@H](CO)[C@H](O)[C@H](O)[C@H]1O)NC(=O)CCCCCCCCCCC
active: Mus musculus [1] | Mus musculus [2] | RBL

CCCCCCCCCCCCCC[C@@H](O)[C@@H](O)[C@H](CO[C@H]1O[C@H](CO)[C@H](O)[C@H](O)[C@H]1O)NC(=O)CCCCCCCCCCCO
active: Mus musculus [1] | Mus musculus [2] | RBL

CCCCCCCCCCCCCC[C@@H](O)[C@@H](O)[C@H](CO[C@H]1O[C@H](CO)[C@H](O)[C@H](O)[C@H]1O)NC(=O)CCCCCCCCCC
active: Mus musculus [1] | Mus musculus [2] | RBL

CCCCCCCCCCCCCCCCCCCCCCCCCC(=O)N[C@@H](CO[C@H]1O[C@H](CO)[C@H](O)[C@H](O)[C@H]1O)[C@H](O)[C@H](O)CCCCCCCCCCCCCC
active: all assays above

CCCCCCCCCCCCCC[C@@H](O)[C@@H](O)[C@H](CO[C@H]1O[C@H](CO)[C@H](O)[C@H](O)[C@H]1O)NC(=O)CCCCCCCCCCO
active: all assays above

CCCCCCCCCCCCCC[C@@H](O)[C@@H](O)[C@H](CO[C@H]1O[C@H](CO)[C@H](O)[C@H](O)[C@H]1O)NC(=O)CCCCCCCCCCCCCCCO
active: Mus musculus [1] | Mus musculus [2]

Reference: ChEMBL document CHEMBL3259576, “Design and Evaluation of ω-Hydroxy Fatty Acids Containing α-GalCer Analogues for CD1d-Mediated NKT Cell Activation” (ACS Med Chem Lett, 2014)
